The test system of assay [1] is SH-SY5Y. The assay is described as follows: Cell viability of human SH-SY5Y cells at 0.1 uM after 24 hrs by MTS assay. It is filed as functional. The method, boiled down:
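SH-SY5Y cells were grown in 1:1 EMEM/F12K with 10% heat-inactivated FBS at 37 °C and 5% CO₂. One day after plating, cells were pretreated with compound for 2 h, then exposed to hydrogen peroxide for 24 h. MTS reagent was added for 3 h at 37 °C and OD read at 490 nm. Viability is % of control, from at least two independent experiments in triplicate.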
On the technique in general: Formazan colour is commonly taken as a measure of viable cells.

The subject of the next assay is Staphylococcus aureus. Briefly: Antibacterial activity against Staphylococcus aureus ATCC 25923 after 16 to 18 hrs by agar dilution method. It is filed as functional. The gist of the method: (§1)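 Agar dilution MIC following CLSI guidance. E. faecalis was grown on Brain–Heart Infusion agar and the other strains on Mueller Hinton agar. Compounds were diluted in DMSO or 0.1 M NaOH in twofold steps to give final concentrations of 0.06–128 µg/mL. Inocula of 10^4 cfu/spot were incubated 16–18 h at 36 °C in ambient air. MIC was taken as the lowest concentration preventing visible growth.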

Assay [2] concerns Staphylococcus epidermidis. Briefly: Antibacterial activity against Staphylococcus epidermidis ATCC 12228 after 16 to 18 hrs by agar dilution method. Format: functional. The method, boiled down: as §1
A further assay has as its system Bacillus subtilis. Briefly: Antimicrobial activity against Bacillus subtilis ATCC 6633 after 16 to 18 hrs by agar dilution method. Format: functional. The method, boiled down:
(§2)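 Agar dilution MIC per CLSI on Mueller Hinton agar. Stocks were diluted in DMSO or 0.1 M NaOH as a twofold series, with final concentrations 0.06–128. Plates were spotted at 10⁴ cfu/spot and incubated in ambient air at 36 °C for 16–18 h. MIC was the lowest concentration that prevented visible growth.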

For the next assay, the system named is Enterococcus faecalis. The assay is described as follows: Antibacterial activity against Enterococcus faecalis ATCC 29212 after 16 to 18 hrs by agar dilution method. It is filed as functional. The gist of the method:
as §1
Background: Agar dilution tests growth on a series of plates holding different concentrations.

In the next assay the test system is Escherichia coli. Briefly: Antibacterial activity against Escherichia coli ATCC 25922 after 16 to 18 hrs by agar dilution method. Format: functional. The method, boiled down: as §1
The next assay deals with Enterobacter cloacae. The assay is described as follows: Antibacterial activity against Enterobacter cloacae ATCC 13047 after 16 to 18 hrs by agar dilution method. Format: functional.
For the next assay, the system named is Serratia marcescens. Briefly: Antibacterial activity against Serratia marcescens ATCC 27117 after 16 to 18 hrs by agar dilution method. Format: functional. The gist of the method:
as §2

Assay [3] concerns SH-SY5Y. The assay is described as follows: Enhancement of cell viability of human SH-SY5Y cells at 0.1 uM after 24 hrs by MTS assay relative to control. Format: functional. The method, boiled down:
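SH-SY5Y neuroblastoma cells were grown in 1:1 EMEM/F12K with 10% heat-inactivated FBS at 37 °C, 5% CO2. After 1 day, cells were pretreated with compound at 0.1 µM for 2 h, then exposed to 200 µM H2O2 for 24 h. Viability was read by MTS (3 h, 37 °C, OD 490 nm) as a percentage of control. At least two independent experiments, each in triplicate.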

In assay [4] the test system is Rattus norvegicus. Briefly: Antiischemic effect in Sprague-Dawley rat focal ischemic sroke model assessed as reduction of infract size in brain at 0.001 mg/kg, ip after 24 hrs under pre-ischemic conditions. It is filed as functional. The arrangement: scale not given: the % may be the effect or the level left. To be noted: route intraperitoneal. The method, boiled down: (§3)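 Rat MCAO with 2 h ischemia and 22 h reperfusion, pre-ischemic regimen. Compound was given ip three times: 3 h and 1 h before, and 1 h after, MCA occlusion. Brains were removed 24 h after ischemia, cut into seven slices, and stained with TTC. Infarct volume was measured by computer-assisted planimetry and expressed as % reduction versus vehicle-treated rats.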

The subject of assay [5] is Rattus norvegicus. Briefly: Antiischemic effect in Sprague-Dawley rat focal ischemic sroke model assessed as reduction of infract size in brain at 0.01 mg/kg, ip after 24 hrs under pre-ischemic conditions. It is filed as functional. Set-up: scale not given: the % may be the effect or the level left. To be noted: route intraperitoneal. The gist of the method: as §3
Assay [6] relates to Rattus norvegicus. The assay is described as follows: Antiischemic effect in Sprague-Dawley […] sroke model assessed as reduction of infract size in brain at 0.1 mg/kg, ip after 24 hrs under pre-ischemic conditions. It is filed as functional. Set-up: scale not given: the % may be the effect or the level left. Particulars: route intraperitoneal. The method, boiled down: as §3

The test system of assay [7] is Rattus norvegicus. The assay is described as follows: Cardioprotective effect in Sprague-Dawley rat myocardial infarction model assessed as reduction of infract area in heart at 0.001 mg/kg, ip. Format: functional. The arrangement: scale not given: the % may be the effect or the level left. Particulars: route intraperitoneal. The gist of the method:
(§4)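 Male Sprague–Dawley rats (260–290 g) were anesthetized with ketamine ([…]) and xylazine (5 mg/kg). A single ip dose was given 1 h before regional myocardial ischemia (30 min), followed by 3 h reperfusion. After 1% Evans blue, the left ventricle was cut into two slices and stained with TTC. Infarct size was expressed as % of area at risk versus vehicle, using Student's t-test (P < 0.05).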

Assay [8] deals with Rattus norvegicus. The assay is described as follows: Cardioprotective effect in Sprague-Dawley rat myocardial infarction model assessed as reduction of infract area in heart at 0.01 mg/kg, ip. Format: functional. Set-up: scale not given: the % may be the effect or the level left. To be noted: route intraperitoneal. The method, boiled down: as §4
Assay [9] concerns Rattus norvegicus. Briefly: Cardioprotective effect in Sprague-Dawley rat myocardial infarction model assessed as reduction of infract area in heart at 0.1 mg/kg, ip. To be noted: route intraperitoneal. Format: functional. The arrangement: scale not given: the % may be the effect or the level left. The method, boiled down: as §4
Assay [10] deals with Rattus norvegicus. The assay is described as follows: Cardioprotective effect in Sprague-Dawley rat myocardial infarction model assessed as reduction of infract size in heart at 0.001 mg/kg, ip. It is filed as functional. Set-up: scale not given: the % may be the effect or the level left. To be noted: route intraperitoneal. The method, boiled down:
as §4

Assay [11] concerns Rattus norvegicus. Briefly: Cardioprotective effect in Sprague-Dawley rat myocardial infarction model assessed as reduction of infract size in heart at 0.01 mg/kg, ip. Format: functional. The arrangement: scale not given: the % may be the effect or the level left. To be noted: route intraperitoneal. The method, boiled down:
as §4

The subject of assay [12] is Rattus norvegicus. Briefly: Antiischemic effect in Sprague-Dawley rat focal ischemic sroke model assessed as reduction of infract size in brain at 0.01 mg/kg, ip after 24 hrs under post-ischemic conditions. Set-up: scale not given: the % may be the effect or the level left. To be noted: route intraperitoneal.

In brackets after ≈: the same amount, converted by molar mass. Some results are limits rather than exact numbers.

For the compound `Cc1c(C(=O)O)c(=O)c2cc(F)c(N3CCNCC3)cc2n1C1CC1`, the Activity in the assay on SH-SY5Y [1] is 49.9%.
`O=C(O)c1cn(C2CC2)c2cc(N3CCCCC3)c(F)cc2c1=O` displayed an Activity in the assay with SH-SY5Y [1] of 44.1%.
On the same count and under the same terms, the value for `O=C(O)c1cn(C2CC2)c2ccccc2c1=O` was 39%; that for `O=C(O)c1cn(C2CC2)c2cc(N3CCNCC3)c(F)cc2c1=S` was 27.1%.
Turning to `O=c1ccn(C2CC2)c2cc(N3CCNCC3)c(F)cc12`, the Activity in the assay with SH-SY5Y [1] is listed as 57.4%; in the assay with SH-SY5Y [3], 33%. Moreover, the MIC (usually the least concentration at which growth counts as inhibited) against Staphylococcus aureus is 16 µg/mL (≈ 55.7 µM); in [2], 8 µg/mL (≈ 27.8 µM); against Bacillus subtilis, 8 µg/mL (≈ 27.8 µM); against Enterococcus faecalis, 8 µg/mL (≈ 27.8 µM); against Escherichia coli it was under 0.12 µg/mL; against Enterobacter cloacae, 0.5 µg/mL (≈ 1.74 µM). In the assay on Serratia marcescens, this compound came in with a minimal inhibitory concentration (MIC) of 1 µg/mL (≈ 3.48 µM).
As for `O=C(O)c1cn(C2CC2)c2cc(N3CCNCC3)ccc2c1=O`, the Activity stood at 61.7% in the assay on SH-SY5Y [1]; 9.6% with Rattus norvegicus [4]; 32.1% in the assay on Rattus norvegicus [5]; 5.3% in the assay on Rattus norvegicus [6]; 62.1% in the assay on Rattus norvegicus [7]; 53.1% with Rattus norvegicus [8]. For the same compound, the Activity in the assay on Rattus norvegicus [9] amounted to 78.3%; with Rattus norvegicus [10] it was 14.2%; in the assay with Rattus norvegicus [11] it was 26.6%; in the assay with SH-SY5Y [3] it was 42%; in the assay on Rattus norvegicus [12] it was 8.9%. The MIC was 32 µg/mL (≈ 102 µM) against Staphylococcus aureus; 16 µg/mL (≈ 51.1 µM) in [2]; 8 µg/mL (≈ 25.5 µM) against Bacillus subtilis; 64 µg/mL (≈ 204 µM) in the assay on Enterococcus faecalis; 0.5 µg/mL (≈ 1.6 µM) in the assay on Escherichia coli; 1 µg/mL (≈ 3.19 µM) against Enterobacter cloacae. The compound also had an MIC in the assay on Serratia marcescens of 4 µg/mL (≈ 12.8 µM).
With `O=C(O)c1cn(C2CC2)c2cc(C3CCNCC3)c(F)cc2c1=O`, in the assay with SH-SY5Y [1], the Activity was 42.4%.
`O=C(O)c1cn(C2CC2)c2ccc(F)cc2c1=O` registered an Activity with SH-SY5Y [1] of 45.1%.
In turn, `O=C(O)c1cn(C2CC2)c2cc(N3CCNCC3)c(F)cc2c1=O` [CIPROFLOXACIN] returned an Activity in the assay with SH-SY5Y [1] of 46.5%. In addition, the MIC against Staphylococcus aureus is 2 µg/mL (≈ 6.04 µM); in assay [2] it was 1 µg/mL (≈ 3.02 µM); in the assay on Bacillus subtilis it was 1 µg/mL (≈ 3.02 µM); against Enterococcus faecalis, 2 µg/mL (≈ 6.04 µM); in the assay on Serratia marcescens, 0.125 µg/mL (≈ 0.377 µM).

The values above are taken from ChEMBL document CHEMBL1143767, “Identification, biological activity, and mechanism of the anti-ischemic quinolone analog” (2007).
